Measured values from PubChem BioAssay.
Active and inactive are the calls of the source.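 Rule for the calls, unless noted: active = inhibition above 20% together with a positive visual image hit; inconclusive = visual image hit but inhibition not above 20%; inactive = no visual image hit.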

Key:
[1] = inhibitors of TNFa-induced NFkB p65 translocation, primary screen, imaging, HUVEC, MLSMR starter and 10KST1 sets (AID 438); conditions: HUVEC TNFa-induced p65 nuclear translocation; cell count: measured here: nuclei count (cytotoxicity indicator), at 2.08 µM; inhibition: at 2 µM, stronger effect = higher value, 0% TNFa-plus-vehicle, 100% no-TNFa wells;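 note: compound added about 3h40 before a 20 min TNFalpha stimulation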;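 for inhibition: signal is the nuclear over cytoplasmic p65 intensity ratio per well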
[2] = inhibitors of mutant huntingtin aggregation, primary screen, imaging, exon1htt(103Q)mCFP cells, high-content imaging (AID 483;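 active = visual image review flags a hit and inhibition of aggregation exceeds 20%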;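 note: compound exposure lasted 3 days before fixation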;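 for nuclei count: percent of the per-plate median nuclei count of sample wells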); conditions: exon1htt(103Q)mCFP cell line, aggregate imaging, at 2 µM; inhibition of aggregation: stronger effect = higher value; nuclei count: measured here: cell count, toxicity
[3] = inhibitors of E-selectin induction by TNFa, primary screen, imaging, HUVEC, immunofluorescence, MLSMR starter and 10KST1 sets (AID 487;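 active = visually confirmed hit in the image check and inhibition above 20%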;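 for inhibition: signal is fraction of cell area covered by stained E-selectin grains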;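 for nuclei count: 100% = median nuclei count of all wells on the same plate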); conditions: HUVEC TNFalpha-induced E-selectin immunofluorescence imaging, at 2 µM; inhibition: stronger effect = higher value; nuclei count: measured here: cell number, toxicity
[4] = molecular target: Voltage-gated potassium channel subunit beta-2 (Rattus norvegicus) (UniProt P62483); assay: KvBeta enzyme negative modulators, primary screen, biochemical, NADPH fluorescence (AID 622;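 active = fluorescence slope higher than the sample average by over 3 SD, cut at about -0.22 in these data, passing the limit was not always enough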;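 note: slope of raw intensity against log time taken from 70 to 1610 s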); conditions: recombinant KvBeta, 4-cyanobenzaldehyde reduction, at 10 µM, stronger effect = higher value
Chain of Voltage-gated potassium channel subunit beta-2 (Rattus norvegicus) (P62483 whole entry, looked up): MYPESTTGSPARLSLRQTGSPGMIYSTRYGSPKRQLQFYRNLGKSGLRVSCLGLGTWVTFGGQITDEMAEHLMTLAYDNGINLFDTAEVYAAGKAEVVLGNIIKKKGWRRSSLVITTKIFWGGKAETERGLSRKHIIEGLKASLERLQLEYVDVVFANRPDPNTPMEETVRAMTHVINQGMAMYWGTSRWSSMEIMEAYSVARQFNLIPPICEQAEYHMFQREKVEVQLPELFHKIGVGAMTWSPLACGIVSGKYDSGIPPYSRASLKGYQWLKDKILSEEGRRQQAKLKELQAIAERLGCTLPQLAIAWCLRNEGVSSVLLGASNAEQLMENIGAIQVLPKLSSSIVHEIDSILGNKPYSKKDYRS

[5] = molecular target: Voltage-gated potassium channel subunit beta-2 (Rattus norvegicus) (UniProt P62483); assay: KvBeta positive modulators, primary screen, biochemical, NADPH fluorescence (AID 623;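 active = NADPH fluorescence slope more negative than the mean of all samples by about 3 SD, 99.7% confidence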;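 note: fluorescence intensity change per second fitted from 20 to 320 s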); conditions: Recombinant KvBeta, NADPH fluorescence decrease slope, 10 min; at 10 µM; stronger effect = lower value
[6] = molecular target: Muscarinic acetylcholine receptor M4 (Homo sapiens) (UniProt P08173); assay: compounds altering M4/GIRK thallium flux, either direction, primary screen, M4 allosteric agonist project, cell-based, HEK293 M4/GIRK, BTC-AM (AID 625;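 active = fluorescence slope after compound addition differing from the mean of all tested samples at 99.7% confidence, mostly higher but some lower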;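 note: thallium influx through GIRK channels coupled to M4 in HEK293 cells with BTC-AM dye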); conditions: at 10 µM, actives lie on both sides
Chain of Muscarinic acetylcholine receptor M4 (Homo sapiens) (P08173 whole entry, looked up): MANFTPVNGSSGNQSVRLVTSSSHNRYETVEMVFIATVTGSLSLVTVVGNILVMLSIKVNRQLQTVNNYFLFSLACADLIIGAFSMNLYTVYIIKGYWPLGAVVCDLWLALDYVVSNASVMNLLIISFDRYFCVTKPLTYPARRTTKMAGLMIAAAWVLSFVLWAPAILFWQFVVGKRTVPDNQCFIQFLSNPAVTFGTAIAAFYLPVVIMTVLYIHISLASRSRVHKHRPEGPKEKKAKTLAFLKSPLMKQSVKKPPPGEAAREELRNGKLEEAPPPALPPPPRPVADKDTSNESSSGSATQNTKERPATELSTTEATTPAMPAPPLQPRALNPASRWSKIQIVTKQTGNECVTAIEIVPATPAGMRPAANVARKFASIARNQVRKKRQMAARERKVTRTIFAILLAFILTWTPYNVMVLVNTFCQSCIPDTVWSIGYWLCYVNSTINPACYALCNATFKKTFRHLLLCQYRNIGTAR
How it was run: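 Material – HEK293 cells with M4 receptor and GIRK channels · Buffer or medium – pH 7.3 thallium assay buffer · Doses – one dose, 10 µM final · Timing – cells overnight at 37 °C, BTC-AM loading 1 h, reads 2 min total · Measured by – kinetic fluorescence with BTC-AM dye · Controls – carbachol and DMSO controls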

[7] = inhibitors of Sendai virus-induced IRF3 signaling, primary screen, TLR/RLR signaling modifier project, cell-based, Sendai virus stimulus, luciferase, 10K MLSCN set (AID 602276;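 active = inhibition at or above 50% at 10 µM; inactive = inhibition below 50%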;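 note: firefly luciferase from ISG56 promoter only with Renilla not read in this screen; 0% = Sendai virus plus DMSO and 100% = medium plus DMSO without virus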); conditions: HEK293 RL24 IRF3 luciferase reporter, at 10 µM, stronger effect = higher value
[8] = inhibitors of poly I:C-induced TLR3 signaling, primary screen, cell-based, poly I:C stimulus, luciferase, 10K MLSCN set (AID 602277;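 active = inhibition of the reporter signal at or above 50%; inactive = inhibition below 50%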); conditions: HEK293-TLR3 RL24 IRF3 luciferase reporter, at 10 µM, stronger effect = higher value

Compound | cell count [1] | inhibition [1] | inhibition of aggregation [2] | nuclei count [2] | inhibition [3] | nuclei count [3] | fluorescence slope [4] | NADPH fluorescence slope [5] | fluorescence slope [6] | inhibition [7] | inhibition [8]
O=C1C2CCCN2C(c2ccc(Cl)cc2)N1c1nccs1 (stereo not drawn) | 378 | -7.5% (inactive) | -18.3% (inactive) | 99.7% | 12.8% (inactive) | 92.8% | -0.556 (inactive) | -6e-05 (inactive) | 0.00531 (inactive) | 11.3% (inactive) | 13.5% (inactive)
CCn1c(CC(=O)Nc2cccc(OC)c2)nnc1SCC(=O)Nc1nccs1 | 835 | 4.3% (inactive) | 8.8% (inactive) | 103% | -129% (inactive) | 112% | -0.545 (inactive) | -3.8e-05 (inactive) | 0.00415 (inactive) | 4.04% (inactive) | 21.5% (inactive)
O=C(c1ccco1)N1CCN(CC(=O)N(C2CCCCC2)C2CCS(=O)(=O)C2)CC1 (stereo not drawn) | 311 | -5.7% (inactive) | -12.8% (inactive) | 75.5% | -28.9% (inactive) | 110% | -0.565 (inactive) | -5.3e-05 (inactive) | 0.00633 (inactive) | 7.31% (inactive) | 12.1% (inactive)
COC(=O)c1c(-c2ccc(F)cc2)noc1N | 502 | 5.3% (inactive) | -3.7% (inactive) | 106% | -2% (inactive) | 104% | -0.278 (inactive) | -6.3e-06 (inactive) | 0.00633 (inactive) | -1.09% (inactive) | -9.58% (inactive)
COc1ccc2c(c1)CCc1c(C(=O)N3CCCc4ccccc43)noc1-2 | 419 | -4.5% (inactive) | 17.4% (inactive) | 69.7% | -32.7% (inactive) | 108% | -0.459 (inactive) | -0.000351 (inactive) | 0.00416 (inactive) | -24% (inactive) | -75% (inactive)
O=c1c(-c2ccc(F)cc2)coc2c3c(ccc12)OCCO3 | 337 | 0.7% (inactive) | 14.4% (inactive) | 131% | -65.5% (inactive) | 124% | -0.501 (inactive) | -0.000205 (inactive) | 0.00582 (inactive) | -29.6% (inactive) | -86.4% (inactive)
CCN(CC)C(=O)C1=C(C)NC(=O)NC1c1c(F)cccc1Cl (stereo not drawn) | 410 | -7.5% (inactive) | -3.7% (inactive) | 116% | -73.9% (inactive) | 122% | -0.521 (inactive) | -0.000194 (inactive) | 0.00392 (inactive) | 7.67% (inactive) | 10.6% (inactive)
CCNc1nc(N2CCCCC2)nc(-n2nnc(C(=O)OCC)c2C)n1 | 550 | -5.3% (inactive) | 1.6% (inactive) | 92.5% | 27.7% (inactive) | 66.8% | -0.613 (inactive) | -6.3e-05 (inactive) | 0.00368 (inactive) | -2.26% (inactive) | 4.91% (inactive)
Cc1ccc(-n2c(=O)[nH]c3c(C(N)=O)nc(CC(C)C)nc32)cc1 | 297 | 37.7% (active) | 9.5% (inactive) | 92.3% | 6.3% (inactive) | 98.1% | -0.536 (inactive) | -0.000117 (inactive) | 0.00328 (inactive) | -2.4% (inactive) | 8.27% (inactive)
CCN(CC)CC(=O)Nc1ccc(-c2nc3cc(NC(=O)CN(CC)CC)ccc3o2)cc1 | 621 | 4.9% (inactive) | -13.9% (inactive) | 102% | 41.6% (inactive) | 100% | -0.0978 (inactive) | -3.8e-06 (inactive) | 0.00522 (inactive) | -12.5% (inactive) | 92.9% (active)
CC(=O)Nc1nc(C)c(-c2csc(Nc3ccc(O)cc3)n2)s1 | 547 | 1.5% (inactive) | 33.1% (inactive) | 99.7% | -154% (inactive) | 164% | -0.556 (inactive) | -2.7e-05 (inactive) | 0.00314 (inactive) | 20.1% (inactive) | 9.01% (inactive)
O=C(C1CCN(S(=O)(=O)N2CCC3(CC2)OCCO3)CC1)N1CCOCC1 | 648 | 14.8% (inactive) | 17.5% (inactive) | 89.1% | 28.9% (inactive) | 96.9% | -0.571 (inactive) | -8.3e-05 (inactive) | 0.00319 (inactive) | -6.46% (inactive) | -2.34% (inactive)
O=C(CCNC(=O)Cn1ccc2ccccc2c1=O)NCCN1CCN(c2ccccc2F)CC1 | 335 | -5.7% (inactive) | -19.4% (inactive) | 104% | 1.6% (inactive) | 104% | -0.528 (inactive) | 3.6e-05 (inactive) | 0.00558 (inactive) | 12.1% (inactive) | 14.1% (inactive)
CCCc1nc2ccccc2c(=O)n1NC(=O)c1c(O)c2cccc3c2n(c1=O)CCC3 | 554 | -15.1% (inactive) | -12.2% (inactive) | 92% | -150% (inactive) | 120% | -0.391 (inactive) | -0.000105 (inactive) | 0.00863 (inactive) | 7.44% (inactive) | 6.93% (inactive)
O=c1c[n+]([O-])c2ccccc2n1OCc1ccccn1 | 649 | -0.8% (inactive) | -17.9% (inactive) | 103% | -73% (inactive) | 106% | -0.464 (inactive) | 2.5e-05 (inactive) | 0.00798 (inactive) | -4.06% (inactive) | -7.39% (inactive)
CCN1CCN(CCCNC(=O)c2cn(CCOC)c(=O)c3c2c2ccccc2n3C)CC1 | 451 | -6.3% (inactive) | 5.8% (inactive) | 103% | -2.9% (inactive) | 106% | -0.569 (inactive) | -1.9e-06 (inactive) | 0.00513 (inactive) | -6.82% (inactive) | 0.455% (inactive)
C=CCNC(=O)CNS(=O)(=O)c1ccc(F)cc1 | 443 | -2.6% (inactive) | 11.8% (inactive) | 73.9% | 36.9% (inactive) | 88% | -0.592 (inactive) | 1e-05 (inactive) | 0.00626 (inactive) | 19.3% (inactive) | 45.8% (inactive)
CC1Oc2ccccc2N(CC(=O)N(Cc2ccccc2)Cc2ccccn2)C1=O (stereo not drawn) | 640 | -12.1% (inactive) | -1.2% (inactive) | 106% | 81.9% (active) | 112% | -0.297 (inactive) | -8.9e-06 (inactive) | 0.00604 (inactive) | -6.61% (inactive) | -7.77% (inactive)
Cc1ccc(NC(=O)C2CCCN2C(=O)Oc2ccccc2)cc1 (stereo not drawn) | 344 | 6% (inactive) | 3.9% (inactive) | 88.6% | 26.5% (inactive) | 79.2% | -0.41 (inactive) | -6.8e-06 (inactive) | 0.00654 (inactive) | 5.65% (inactive) | 12.3% (inactive)
COCCN1C(=O)C(=O)/C(=C(/O)c2cccc(OC)c2)C1c1ccncc1 (stereo not drawn) | 272 | 22.2% (inactive) | 17.9% (inactive) | 95.1% | 54.5% (inactive) | 92.1% | -0.578 (inactive) | -8.8e-06 (inactive) | 0.00539 (inactive) | 13.1% (inactive) | 15.1% (inactive)
Cc1cc2oc(C(=O)NC3CCS(=O)(=O)C3)c(C)c2cc1C (stereo not drawn) | 328 | 5.6% (inactive) | -2.9% (inactive) | 97% | -75.1% (inactive) | 118% | -0.576 (inactive) | -3.1e-05 (inactive) | 0.00365 (inactive) | 9.17% (inactive) | -12% (inactive)
COc1cccc(C(=O)Nc2cccc(C(=O)N3CCOCC3)c2)c1 | 354 | 1.6% (inactive) | 0.9% (inactive) | 76% | -121% (inactive) | 95% | -0.564 (inactive) | -3.3e-05 (inactive) | 0.00825 (inactive) | 3.67% (inactive) | 1.87% (inactive)
N#CCCn1cnc2ccccc21 | 332 | 5.6% (inactive) | 22.8% (inactive) | 99.2% | 63.2% (active) | 132% | -0.564 (inactive) | -2.5e-05 (inactive) | 0.0098 (inactive) | -0.285% (inactive) | 3.23% (inactive)
CN1CCN(C(=O)CN(Cc2ccc(Cl)cc2)S(C)(=O)=O)CC1 | 242 | -2.8% (inactive) | 6.8% (inactive) | 92% | -25% (inactive) | 110% | -0.535 (inactive) | 9.7e-06 (inactive) | 0.00447 (inactive) | 18% (inactive) | 19.4% (inactive)
COC(=O)c1cc(Br)c(=O)n(CCN2CCOCC2)c1 | 563 | 5.4% (inactive) | 1.7% (inactive) | 96.1% | 5.8% (inactive) | 104% | -0.43 (inactive) | -6.4e-05 (inactive) | 0.00578 (inactive) | 13% (inactive) | 20.6% (inactive)
COc1ccccc1N1CCN(C(=O)c2ccc3nc(-c4ccco4)c(-c4ccco4)nc3c2)CC1 | 570 | -15.9% (inactive) | 5.2% (inactive) | 136% | -44.3% (inactive) | 115% | -0.324 (inactive) | 3.6e-06 (inactive) | 0.005 (inactive) | 16.2% (inactive) | 8.44% (inactive)
CCOc1ccc(-n2c(C)nc3c(cnn3-c3ccc(Cl)cc3)c2=O)cc1 | 238 | -9% (inactive) | -23.6% (inactive) | 96.9% | 2.1% (inactive) | 109% | -0.58 (inactive) | -4.1e-06 (inactive) | 0.00771 (inactive) | -2.74% (inactive) | -8.54% (inactive)
CC1(C)Cc2noc(N)c2C(C)(C)N1O | 762 | -11.6% (inactive) | -36.8% (inactive) | 118% | -81.1% (inactive) | 110% | -0.39 (inactive) | 4.7e-05 (inactive) | 0.00626 (inactive) | 13.8% (inactive) | 22.1% (inactive)
